As a reminder, the IC50 is the concentration that inhibits the measured activity by half. By inhibition is commonly meant the share of the control response that was lost under treatment.

These results are taken from ChEMBL document CHEMBL1765014, “Non-peptide NK1 receptor ligands based on the 4-phenylpyridine moiety” (Bioorg Med Chem, 2011).

One assay addresses Substance-P receptor (Homo sapiens, UniProt P25103). Put plainly: Displacement of [125I]BH-SP from human recombinant NK1 receptor expressed in CHO cells after 90 mins. The format is cell-based. On the technique in general: Loss of bound radioactivity is the signal in a displacement assay; it reports binding, not function.
The nature of assay [1]: Antiangiogenic activity in bovine CVEC cell assessed as inhibition of Sar9-SP-sulfone-induced cell migration at 100 nM after 4 hrs by microscopic analysis. Format: functional. The settings on record: Bos taurus. The gist of the method: (§1)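 Bovine post-capillary venular endothelial cells (CVEC), cultured as previously described. Cells migrated toward 10 nM Sar9-SP-sulfone with or without test compound in a Neuroprobe microchemotaxis chamber and were evaluated after 4 h. Results are expressed as % inhibition of Sar9-SP-sulfone-induced activity. Data are means ± SEM of three experiments; Student's t test.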

In assay [2] the test system is CVEC. As to the kind of experiment: Antiangiogenic activity in bovine CVEC cell assessed as cell migration at 100 nM to 1 uM after 4 hrs by microscopic analysis. Format: functional, cell-based. As to conditions: Bos taurus. The gist of the method:
as §1

Assay [3] is described as follows: Antiangiogenic activity in bovine CVEC cell assessed as inhibition of Sar9-SP-sulfone-induced proliferation at 1 uM after 48 hrs by microscopic analysis. The format is functional. The settings on record: Bos taurus. A digest of the protocol:
(§2)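 Subconfluent, synchronized bovine CVEC were stimulated with 10 nM Sar9-SP-sulfone, with or without test compound, for 48 h. Fixed and stained cells were counted microscopically as total cell number per well. Results are expressed as % inhibition of agonist-induced proliferation. Data are means ± SEM of three experiments; Student's t test.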

A short description of assay [4]: Antiangiogenic activity in bovine CVEC cell assessed as inhibition of Sar9-SP-sulfone-induced cell migration at 1 uM after 4 hrs by microscopic analysis. The format is functional. As to conditions: Bos taurus. The gist of the method: as §1
Assay [5] relates to CVEC. Put plainly: Antiangiogenic activity in bovine CVEC cell assessed as cell proliferation at 100 nM to 1 uM after 48 hrs by microscopic analysis. The format is functional, cell-based. The settings on record: Bos taurus. The gist of the method:
as §2

Assay [6] can be described thus: Antiangiogenic activity in bovine CVEC cell assessed as inhibition of Sar9-SP-sulfone-induced proliferation at 100 nM after 48 hrs by microscopic analysis. As to conditions: Bos taurus. The format is functional. The gist of the method: as §2
Assay [7] is described as follows: Antiangiogenic activity in bovine CVEC cell assessed as inhibition of Sar9-SP-sulfone-induced proliferation after 48 hrs by microscopic analysis. Format: functional, cell-based. The settings on record: Bos taurus. A digest of the protocol: as §2
Assay [8] is described as follows: Antiangiogenic activity in bovine CVEC cell assessed as inhibition of Sar9-SP-sulfone-induced cell migration after 4 hrs by microscopic analysis. The format is functional, cell-based. As to conditions: Bos taurus. The gist of the method: as §1

The source made the active and inactive calls. The rule behind the calls is not given here.

Substance-P receptor, sequence (P25103 whole entry): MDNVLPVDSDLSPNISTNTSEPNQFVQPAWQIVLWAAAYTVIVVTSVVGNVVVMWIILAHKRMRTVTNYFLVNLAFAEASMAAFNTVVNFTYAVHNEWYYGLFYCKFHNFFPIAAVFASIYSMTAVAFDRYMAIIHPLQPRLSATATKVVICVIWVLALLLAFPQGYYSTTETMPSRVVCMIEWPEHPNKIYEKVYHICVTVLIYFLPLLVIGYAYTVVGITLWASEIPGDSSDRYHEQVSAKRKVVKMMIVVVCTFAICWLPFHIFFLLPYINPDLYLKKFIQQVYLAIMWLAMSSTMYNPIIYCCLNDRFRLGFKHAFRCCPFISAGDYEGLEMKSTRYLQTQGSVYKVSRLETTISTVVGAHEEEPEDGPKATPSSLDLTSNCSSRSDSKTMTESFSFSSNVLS

Regarding `Cc1nc2ccccc2c(-c2ccccc2)c1C(=O)N(C)Cc1cc(C(F)(F)F)cc(C(F)(F)F)c1`, the IC50 on Substance-P receptor is 19 nM.
Still for that read-out and setting: with `O=C(NCc1cc(C(F)(F)F)cc(C(F)(F)F)c1)c1cnc2ccccc2c1-c1ccccc1` the figure was 208 nM; with `Cc1c(C(=O)N(C)Cc2cc(C(F)(F)F)cc(C(F)(F)F)c2)c(-c2ccccc2)cc[n+]1[O-]`, 32 nM.
Still for that read-out and setting: with `Cc1cc(-c2ccccc2)c(C(=O)NCc2cc(C(F)(F)F)cc(C(F)(F)F)c2)c(C)n1` the figure was 434 nM.
On the same count and under the same terms, with `Cc1nccc(-c2ccccc2)c1C(=O)N(C)Cc1cc(C(F)(F)F)cc(C(F)(F)F)c1` the figure was 98 nM; with `Cc1c(C(=O)N(C)Cc2cc(C(F)(F)F)cc(C(F)(F)F)c2)c(-c2ccccc2)cc2nnnn12`, 57 nM.
On to `O=C(NCc1cc(C(F)(F)F)cc(C(F)(F)F)c1)c1c(CO)nc2ccccc2c1-c1ccccc1`, for which the IC50 at Substance-P receptor amounted to 227 nM.
With `Cc1nc(N2CCN(C)CC2)cc(-c2ccccc2)c1C(=O)N(C)Cc1cc(C(F)(F)F)cc(C(F)(F)F)c1`, the inhibition at 0.1 µM in assay [1] is 100%; in [6] it was 7.6%. Besides, the result with CVEC [2] and with CVEC [5] was inactive. Also, the inhibition at 1 µM turned out to be 79.7% in assay [3] and 99% in assay [4]. Further, on Substance-P receptor, the IC50 turned out to be 4.8 nM.
As to `Cc1nc(N2CCN(C)CC2)cc(-c2ccccc2)c1C(=O)NCc1cc(C(F)(F)F)cc(C(F)(F)F)c1`, the inhibition at 0.1 µM in assay [1] stood at 100%; in assay [6], 33.5%. Moreover, the result in the assay on CVEC [2] and with CVEC [5] was inactive. The inhibition at 1 µM in assay [3] came out at 76.3%; in [4], 100%. Further, on Substance-P receptor, the IC50 turned out to be 53 nM.
Turning to `Cc1c(C(=O)NCc2cc(C(F)(F)F)cc(C(F)(F)F)c2)c(-c2ccccc2)cc[n+]1[O-]`, on Substance-P receptor, the IC50 is 342 nM.
In the case of `CN(Cc1cc(C(F)(F)F)cc(C(F)(F)F)c1)C(=O)c1cnc2ccccc2c1-c1ccccc1`, the IC50 on Substance-P receptor came to 92 nM.
`Cc1nc2ccccc2c(-c2ccccc2)c1C(=O)NCc1cc(C(F)(F)F)cc(C(F)(F)F)c1`: the IC50 on Substance-P receptor came out at 257 nM.
Same read-out and setting: next, `Cc1nc(Cl)cc(-c2ccccc2)c1C(=O)NCc1cc(C(F)(F)F)cc(C(F)(F)F)c1`: 270 nM; `CN(Cc1cc(C(F)(F)F)cc(C(F)(F)F)c1)C(=O)c1c(CO)nc2ccccc2c1-c1ccccc1`: 42 nM; `Cc1c(C(=O)NCc2cc(C(F)(F)F)cc(C(F)(F)F)c2)c(-c2ccccc2)cc2nncn12`: 698 nM.
Take `COc1ccccc1CNC(=O)c1c(-c2ccccc2)ccnc1C`: the concentration for half-maximal inhibition (IC50) in assay [7] and in [8] was above 1000 nM in each case. In addition, the inhibition at 0.1 µM in assay [1] and in assay [6] was 0% throughout. The inhibition at 1 µM in assay [3] is 11%; in assay [4], 9%.
In the case of `Cc1nccc(-c2ccccc2)c1C(=O)NCc1cc(C(F)(F)F)cc(C(F)(F)F)c1`, the IC50 at Substance-P receptor was determined as 653 nM.
Same read-out and setting: next, `Cc1nc(Cl)cc(-c2ccccc2)c1C(=O)N(C)Cc1cc(C(F)(F)F)cc(C(F)(F)F)c1`: 91 nM; `CN(Cc1cc(C(F)(F)F)cc(C(F)(F)F)c1)C(=O)c1c(-c2ccccc2)ccnc1CCl`: 52 nM.
Same read-out and setting: next, `Cc1c(C(=O)NCc2cc(C(F)(F)F)cc(C(F)(F)F)c2)c(-c2ccccc2)cc2nnnn12`: 279 nM; `O=C(NCc1cc(C(F)(F)F)cc(C(F)(F)F)c1)c1c(-c2ccccc2)ccnc1CCl`: 235 nM.
As to `Cc1c(C(=O)N(C)Cc2cc(C(F)(F)F)cc(C(F)(F)F)c2)c(-c2ccccc2)cc2nncn12`, at Substance-P receptor, the IC50 is 53 nM.
The same measure, in the same setting: next, `Cc1cc(-c2ccccc2)c(C(=O)N(C)Cc2cc(C(F)(F)F)cc(C(F)(F)F)c2)c(C)n1`: 41 nM.
